Laboratory results as given in ChEMBL document CHEMBL3414517, “Synthesis and structure-activity relationship study of a new series of selective σ(1) receptor ligands for the treatment of pain: 4-aminotriazoles” (J Med Chem, 2015).
In brackets after ≈: the same amount, converted by molar mass. Values belong to the compound of their own block, whether it stands above or below them.

Key:
Cavia porcellus = species: Cavia porcellus; test: Displacement of [3H]-DTG from sigma 2 receptor in guinea pig brain membrane at 1 uM after 120 mins by liquid scintillation counting; format: cell membranes
Summary of the method: (§1)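 Guinea pig brain membranes (200 μg) with 10 nM [³H]-DTG in 50 mM Tris-HCl pH 8, σ1R masked by 400 nM (+)-SKF10047; 25 °C, 120 min; 10 μM haloperidol for non-specific binding. Filtered, washed 3× ice-cold 50 mM Tris-HCl pH 7.4, scintillation counted.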

[1] = Displacement of [3H]-DTG from sigma 2 receptor in guinea pig brain membrane after 120 mins by liquid scintillation counting; format: cell membranes, Cavia porcellus; summary of the method: as §1
[2] = molecular target: Voltage-gated inwardly rectifying potassium channel KCNH2 (Homo sapiens, UniProt Q12809)
[3] = Thermodynamic solubility of the compound in phosphate buffer at pH 7.4; format: physicochemical; details: read-out: Therm_solubility
Summary of the method: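 Thermodynamic solubility measured from solid compound in phosphate buffer, pH 7.4, quantified by HPLC.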

[4] = Apparent permeability across human Caco2 cells at 10 uM after 2 hrs; format: ADME, cell-based; details: Caco-2
[5] = Lipophilicity, log P of the compound; format: physicochemical; details: octanol/water
Summary of the method: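 clogP calculated with ChemDraw Ultra 10.0.3.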

Mus musculus [6] = test: Antinociceptive activity against formalin-induced pain in CD1 mouse assessed as reduction in mean licking and biting time at 80 mg/kg, po administered 30 mins before fomalin injection measured during second phase of 15 to 30 mins after formalin challenge; format: functional
Summary of the method: (§2)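 Male CD1 mice, 6–8 weeks; 20 μL of 2.5% formalin (0.92% formaldehyde) injected i.pl. into right hind paw midplantar surface. Vehicle 0.5% HPMC or compound given i.p. or p.o. (10 mL/kg) 30 min before formalin; n = 7–8/group. Licking/biting time scored 15–30 min post-injection (phase II), blind; % antinociception derived relative to vehicle group.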

[7] = Dissociation constant, pKa of the compound; format: physicochemical
Summary of the method: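 pKa calculated in silico with ACDLABS 9.0.3.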

[8] = Intrinsic clearance in human liver microsomes assessed as per mg of protein at 10 uM; format: ADME; details: read-out: CLH
Mus musculus [9] = test: Antinociceptive activity in CD1 mouse sciatic nerve injury-induced neuropathic pain model assessed as reduction in mechanical hypersensitivity measured as hind paw withdrawal response at 80 mg/kg, po treated 30 mins before test by von Frey filament test; format: functional
Summary of the method: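 Male CD1 mice with partial sciatic nerve ligation; habituation 4 days, 2 baseline days, allodynia checked days 5 and 8 (vehicle on day 8). Compound given p.o. (10 mL/kg) on day 15, 30 min before von Frey testing; n = 7–8/group, two independent experiments. Effect referenced to day-8 vehicle threshold and pre-surgery baseline.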

Mus musculus [10] = test: Antinociceptive activity against formalin-induced pain in CD1 mouse assessed as reduction in mean licking and biting time at 40 mg/kg, ip administered 30 mins before fomalin injection measured during second phase of 15 to 30 mins after formalin challenge; format: functional; details: route intraperitoneal; summary of the method: as §2
Mus musculus [11] = test: Antinociceptive activity in CD1 mouse assessed as reduction in capsaicin-induced mechanical hypersensitivity measured as latency time to paw withdrawal response to upward pressure at 80 mg/kg, po administered 30 mins prior to capsaicin-challenge measured after 45 mins of treatment by von Frey filament test; format: functional
Summary of the method: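 Female CD1 mice habituated 2 h on mesh platform; vehicle 0.5% HPMC or compound p.o. (10 mL/kg) 30 min before i.pl. capsaicin (1 μg in 20 μL 1% DMSO). 15 min after capsaicin, dynamic plantar aesthesiometer filament (0.5 g) applied ≥5 mm from site, 3 trials averaged, 50 s cut-off; n = 8–26. % reduction of hypersensitivity = (LTD−LTV)/(CT−LTV)×100.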

[12] = molecular target: Sigma non-opioid intracellular receptor 1 (Homo sapiens, UniProt Q99720); test: Displacement of [3H](+)-pentazocine from human sigma 1 receptor transfected in HEK293 cells after 120 mins by liquid scintillation counting; format: cell-based
Chain of Sigma non-opioid intracellular receptor 1 (Q99720 whole entry): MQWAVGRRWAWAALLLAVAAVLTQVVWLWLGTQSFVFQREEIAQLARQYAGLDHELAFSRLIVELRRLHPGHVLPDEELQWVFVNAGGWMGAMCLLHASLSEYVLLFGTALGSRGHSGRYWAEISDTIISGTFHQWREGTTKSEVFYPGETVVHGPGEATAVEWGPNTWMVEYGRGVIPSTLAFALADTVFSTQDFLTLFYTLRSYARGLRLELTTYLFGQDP

Chain of Voltage-gated inwardly rectifying potassium channel KCNH2 (Q12809 whole entry): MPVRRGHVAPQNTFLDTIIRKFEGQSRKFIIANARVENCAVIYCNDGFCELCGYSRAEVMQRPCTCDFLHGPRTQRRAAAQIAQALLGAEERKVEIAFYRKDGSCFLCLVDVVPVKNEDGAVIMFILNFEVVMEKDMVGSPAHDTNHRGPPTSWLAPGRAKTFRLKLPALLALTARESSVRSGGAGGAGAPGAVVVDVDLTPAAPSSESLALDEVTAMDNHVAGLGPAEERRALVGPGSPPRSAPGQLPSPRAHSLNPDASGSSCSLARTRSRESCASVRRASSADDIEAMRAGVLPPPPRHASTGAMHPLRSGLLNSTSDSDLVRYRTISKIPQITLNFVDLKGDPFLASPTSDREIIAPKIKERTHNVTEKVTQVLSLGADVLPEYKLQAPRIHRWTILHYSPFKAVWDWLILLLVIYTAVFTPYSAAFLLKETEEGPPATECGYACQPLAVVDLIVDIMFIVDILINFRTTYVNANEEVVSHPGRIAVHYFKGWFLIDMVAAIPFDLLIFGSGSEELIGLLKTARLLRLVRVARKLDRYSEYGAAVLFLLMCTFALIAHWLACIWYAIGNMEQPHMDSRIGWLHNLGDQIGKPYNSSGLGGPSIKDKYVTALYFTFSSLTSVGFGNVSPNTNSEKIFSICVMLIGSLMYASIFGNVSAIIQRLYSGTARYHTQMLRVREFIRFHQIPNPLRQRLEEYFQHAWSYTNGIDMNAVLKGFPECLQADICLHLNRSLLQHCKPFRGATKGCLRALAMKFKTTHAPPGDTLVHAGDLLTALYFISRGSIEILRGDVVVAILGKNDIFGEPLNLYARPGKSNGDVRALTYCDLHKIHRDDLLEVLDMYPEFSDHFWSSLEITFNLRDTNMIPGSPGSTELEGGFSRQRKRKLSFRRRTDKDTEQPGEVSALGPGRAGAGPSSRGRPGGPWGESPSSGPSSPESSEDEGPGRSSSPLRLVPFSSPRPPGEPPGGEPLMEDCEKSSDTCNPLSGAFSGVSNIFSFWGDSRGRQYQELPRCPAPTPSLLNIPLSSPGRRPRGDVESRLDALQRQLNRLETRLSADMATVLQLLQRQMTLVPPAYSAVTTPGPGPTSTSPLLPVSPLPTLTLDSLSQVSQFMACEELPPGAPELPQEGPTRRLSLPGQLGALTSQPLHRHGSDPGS

- inhibition (Cavia porcellus): 66%
Structure (SMILES): Fc1ccc(Cn2cc(NCCN3CCCCC3)nn2)cc1

- inhibition (Cavia porcellus): 87%
Structure (SMILES): Clc1ccc(Cn2cc(NCCN3CCCCCC3)nn2)cc1Cl

- Ki [1]: 72 nM
Structure (SMILES): CCN(CCN1CCOCC1)c1cn(C23CC4CC(CC(C4)C2)C3)nn1

- inhibition (Cavia porcellus): 43%
Structure (SMILES): Fc1cccc(Cn2cc(NCCN3CCCCC3)nn2)c1
- IC50 [2]: > 10000 nM

- solubility thermodynamic [3]: > 4000 µg/mL
- Papp at 2 h, 10 µM [4]: 46.2 ×10⁻⁶ cm/s
- logP [5]: 2.4
- pKa [7]: 6.7
- Ki [1]: > 10000 nM
- microsomal CLint at 10 µM [8]: 2.9 µL/min/mg
Structure (SMILES): Clc1ccc(Cn2cc(NCCN3CCOCC3)nn2)cc1Cl
- inhibition in vivo at 80 mg/kg (Mus musculus [6]): 67%
- inhibition in vivo at 80 mg/kg (Mus musculus [9]): 140%
- inhibition in vivo at 40 mg/kg (Mus musculus [10]): 94%
- inhibition in vivo at 80 mg/kg (Mus musculus [11]): 94%

- Ki [12]: > 1000 nM
Structure (SMILES): c1ccc(Cn2cc(NCCN3CCOCC3)nn2)cc1

- Ki [1]: 946 nM
Structure (SMILES): Fc1ccc(Cn2cc(NCCN3CCCCC3)nn2)cc1F

- Ki [12]: 9620 nM
Structure (SMILES): CN1CCN(CCNc2cn(Cc3ccccc3)nn2)CC1

- Ki [12]: 451 nM
Structure (SMILES): CCCN(CCN1CCOCC1)c1cn(-c2ccc(Cl)c(Cl)c2)nn1

- inhibition (Cavia porcellus): 53%
Structure (SMILES): Fc1ccc(-n2cc(NCCN3CCCCC3)nn2)c(F)c1

- solubility thermodynamic [3]: 170 µg/mL (≈ 497 µM)
- Papp at 2 h, 10 µM [4]: 51 ×10⁻⁶ cm/s
- logP [5]: 2.9
- pKa [7]: 6.6
- Ki [1]: > 10000 nM
- microsomal CLint at 10 µM [8]: 0.8 µL/min/mg
Structure (SMILES): Clc1ccc(-n2cc(NCCN3CCOCC3)nn2)cc1Cl
- IC50 [2]: > 10000 nM
- inhibition in vivo at 80 mg/kg (Mus musculus [6]): 62%
- inhibition in vivo at 80 mg/kg (Mus musculus [9]): 56%
- inhibition in vivo at 40 mg/kg (Mus musculus [10]): 95%
- inhibition in vivo at 80 mg/kg (Mus musculus [11]): 68%

- inhibition (Cavia porcellus): 65%
Structure (SMILES): Clc1ccc(-n2cc(NCCN3CCCCC3)nn2)cc1
- IC50 [2]: 3100 nM

- Ki [1]: 323 nM
Structure (SMILES): Clc1ccc(-n2cc(NCCN3CCCCC3)nn2)cc1Cl
- IC50 [2]: 1700 nM

- inhibition (Cavia porcellus): 29%
Structure (SMILES): Fc1ccc(-n2cc(NCCN3CCC(F)(F)CC3)nn2)cc1F
- IC50 [2]: > 10000 nM

- Ki [12]: 662 nM
Structure (SMILES): Fc1ccc(Cn2cc(NCCN3CCOCC3)nn2)cc1

- inhibition (Cavia porcellus): 66%
Structure (SMILES): Clc1ccc(Cn2cc(NCCN3CCCOCC3)nn2)cc1Cl

- inhibition (Cavia porcellus): 54%
Structure (SMILES): Fc1ccc(-n2cc(NCCN3CCCCC3)nn2)cc1

- Ki [12]: > 1000 nM
Structure (SMILES): c1c(NCCN2CCOCC2)nnn1C1CCCCC1

- inhibition (Cavia porcellus): 47%
Structure (SMILES): Fc1cccc(-n2cc(NCCN3CCCOCC3)nn2)c1

- inhibition (Cavia porcellus): 72%
Structure (SMILES): C[C@@H]1CCC[C@H](C)N1CCNc1cn(Cc2ccc(F)cc2)nn1

- Ki [1]: 91 nM
- Ki [12]: 10 nM
Structure (SMILES): Clc1ccc(-n2ccc(NCCN3CCCCC3)n2)cc1Cl

- Ki [1]: > 10000 nM
Structure (SMILES): Fc1ccc(Cn2cc(NCCN3CCC(F)(F)CC3)nn2)cc1

Structure (SMILES): c1c(NCCN2CCOCC2)nnn1C12CC3CC(CC(C3)C1)C2
- IC50 [2]: > 10000 nM

- Ki [1]: 55 nM
Structure (SMILES): CCN(CCN1CCOCC1)c1cn(-c2ccc(Cl)c(Cl)c2)nn1

- Ki [12]: > 1000 nM
Structure (SMILES): Fc1ccc(-n2cc(NCCN3CCOCC3)nn2)cc1F

- inhibition (Cavia porcellus): 62%
Structure (SMILES): Clc1ccc(-n2cc(NCCN3CCCCC3)nn2)c(Cl)c1

- inhibition (Cavia porcellus): 59%
Structure (SMILES): Fc1cccc(-n2cc(NCCN3CCCCC3)nn2)c1
- IC50 [2]: 5200 nM

- Ki [12]: 459 nM
Structure (SMILES): CC(=O)N(CCN1CCOCC1)c1cn(Cc2ccc(Cl)c(Cl)c2)nn1

- Ki [12]: 388 nM
Structure (SMILES): CC(=O)N(CCN1CCOCC1)c1cn(-c2ccc(Cl)c(Cl)c2)nn1

- Ki [1]: > 1000 nM
- microsomal CLint at 10 µM [8]: 3 µL/min/mg
Structure (SMILES): Cc1cc(OCCN2CCOCC2)nn1-c1ccc2ccccc2c1
- inhibition in vivo at 80 mg/kg (Mus musculus [6]): 66%
- inhibition in vivo at 80 mg/kg (Mus musculus [9]): 62%
- inhibition in vivo at 40 mg/kg (Mus musculus [10]): 50%
- inhibition in vivo at 80 mg/kg (Mus musculus [11]): 48%

- inhibition (Cavia porcellus): 75%
Structure (SMILES): c1ccc(Cn2cc(NCCN3CCCCCC3)nn2)cc1

- Ki [1]: 69 nM
Structure (SMILES): Clc1ccc(Cn2cc(NCCN3CCCCC3)nn2)cc1Cl

- inhibition (Cavia porcellus): 86%
Structure (SMILES): Fc1cccc(-n2cc(NCCN3CCCCCC3)nn2)c1

- Ki [12]: 508 nM
Structure (SMILES): Clc1ccc(Cn2cc(NCCCN3CCOCC3)nn2)cc1Cl

- Ki [12]: 878 nM
Structure (SMILES): Fc1ccc(Cn2cc(NCCN3CCOCC3)nn2)cc1F

- Ki [12]: 781 nM
Structure (SMILES): Fc1cccc(-n2cc(NCCN3CCOCC3)nn2)c1

- Ki [12]: > 1000 nM
Structure (SMILES): CS(=O)(=O)N(CCN1CCOCC1)c1cn(-c2ccc(Cl)c(Cl)c2)nn1

- Ki [12]: 818 nM
Structure (SMILES): CC(=O)N1CCN(CCNc2cn(Cc3ccc(Cl)c(Cl)c3)nn2)CC1

- inhibition (Cavia porcellus): 74%
Structure (SMILES): Fc1cccc(-n2cc(NCCN3CCN(C4CCCCC4)CC3)nn2)c1

- Ki [12]: 701 nM
Structure (SMILES): CCN(CC)CCNc1cn(Cc2ccccc2)nn1

- Ki [1]: 562 nM
Structure (SMILES): Clc1ccc(-n2ccc(NCCN3CCOCC3)n2)cc1Cl

- Ki [1]: > 10000 nM
Structure (SMILES): Fc1ccc(Cn2cc(NCCN3CCC(F)(F)CC3)nn2)cc1F
- IC50 [2]: > 10000 nM

- inhibition (Cavia porcellus): 65%
Structure (SMILES): Fc1ccc(-n2cc(NCCN3CCCCC3)nn2)cc1F
- IC50 [2]: 2200 nM

- Ki [1]: 624 nM
Structure (SMILES): c1ccc(Cn2cc(NCCN3CCCCC3)nn2)cc1
